Experiments:
Assay type in all cases: functional, cell-based
[1] = test system: HeLa; assay: Cytotoxicity against human HeLa cells by MTT assay
Summary of the method: (§1)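 Colorimetric MTT assay, run as quintuplicate dose-response tests. Cytotoxic effect was plotted against log10 of drug concentration for each cell line. IC50 is the concentration that reduced the optical density of treated cells by 50% relative to untreated cells. 5-fluorouracil served as control.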

[2] = test system: A549; assay: Cytotoxicity against human A549 cells by MTT assay; summary of the method: as §1
[3] = Cytotoxicity against human QGY cells by MTT assay; summary of the method: as §1

Row | Compound | IC50 [1] | IC50 [2] | IC50 [3]
1 | CCOC(=O)C12C(=O)OCC=C1COC2c1ccccc1 (centres undefined) | 12.8 µM | > 1000 µM | > 1000 µM
2 | CCOC(=O)C12C(=O)OCC=C1COC2c1ccccc1F (centres undefined) | 22.1 µM | > 1000 µM | > 1000 µM
3 | CCOC(=O)C12C(=O)OCC=C1COC2c1ccc(F)cc1 (centres undefined) | 22.9 µM | > 1000 µM | > 1000 µM
4 | CCOC(=O)C12C(=O)OCC=C1COC2c1cccc(Cl)c1 (centres undefined) | > 1000 µM | 28.4 µM | > 1000 µM
5 | CCOC(=O)C12C(=O)OCC=C1COC2c1ccc(Cl)cc1 (centres undefined) | 118 µM | > 1000 µM | > 1000 µM
6 | CCOC(=O)C12C(=O)OCC=C1COC2c1ccc(Cl)c(Cl)c1 (centres undefined) | 72.4 µM | > 1000 µM | > 1000 µM
7 | CCOC(=O)C12C(=O)OCC=C1COC2c1ccc(Br)cc1 (centres undefined) | 48.7 µM | > 1000 µM | > 1000 µM
8 | CCOC(=O)C12C(=O)OCC=C1COC2c1ccc(C(C)(C)C)cc1 (centres undefined) | 25.4 µM | > 1000 µM | > 1000 µM
9 | CCOC(=O)C12C(=O)OCC=C1COC2c1ccc(OC)cc1 (centres undefined) | 18.3 µM | 9.3 µM | > 1000 µM
10 | CCOC(=O)C12C(=O)OCC=C1COC2c1ccc(OC)c(OC)c1 (centres undefined) | 10 µM | > 1000 µM | > 1000 µM
11 | CCOC(=O)C12C(=O)OCC=C1COC2c1cc(OC)cc(OC)c1 (centres undefined) | 16 µM | > 1000 µM | > 1000 µM
12 | CCOC(=O)C12C(=O)OCC=C1COC2c1cc(OC)c(OC)c(OC)c1 (centres undefined) | 5.4 µM | 13.3 µM | > 1000 µM
13 | CCOC(=O)C12C(=O)OCC=C1COC2c1ccc(N(C)C)cc1 (centres undefined) | 23.4 µM | 89.6 µM | > 1000 µM
14 | CCOC(=O)C12C(=O)OCC=C1COC2c1ccc([N+](=O)[O-])cc1 (centres undefined) | 53.4 µM | 36.8 µM | > 1000 µM
15 | CCOC(=O)C12C(=O)OCC=C1COC2c1ccco1 (centres undefined) | 28.3 µM | > 1000 µM | > 1000 µM
16 | CCOC(=O)C12C(=O)OCC=C1COC2c1cccs1 (centres undefined) | 30.4 µM | > 1000 µM | > 1000 µM
17 | CCOC(=O)C12C(=O)OCC=C1COC2c1ccccn1 (centres undefined) | 20.7 µM | > 1000 µM | > 1000 µM
18 | O=c1[nH]cc(F)c(=O)[nH]1 [FLUOROURACIL] | 16.1 µM | 5.6 µM | 14.1 µM

— ChEMBL document CHEMBL1777744, “Synthesis and anti-tumor activity of novel ethyl 3-aryl-4-oxo-3,3a,4,6-tetrahydro-1H-furo[3,4-c]pyran-3a-carboxylates” (Bioorg Med Chem Lett, 2011)
